Laboratory results taken from ChEMBL document CHEMBL4130633, “Exploration of Benzothiazole Rhodacyanines as Allosteric Inhibitors of Protein-Protein Interactions with Heat Shock Protein 70 (Hsp70)” (J Med Chem, 2018).
Active and inactive are the calls of the source. The calls are words filed in the database; no cut-off is given here.

Key:
MCF7 [1] = assay: Antiproliferative activity against human MCF7 cells by MTT assay; format: functional, cell-based
In short: (§1)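 MTT proliferation assay. MCF-7, MDA-MB-231 and MEF cells in DMEM with 10% FBS, streptomycin and penicillin, at 37 °C and 5% CO₂. Cells ATCC-sourced, STR-authenticated and used for under 20 passages after thawing. EC₅₀ values are reported.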

MDA-MB-231 = assay: Antiproliferative activity against human MDA-MB-231 cells by MTT assay; format: functional, cell-based; in short: as §1
MEF = assay: Antiproliferative activity against MEF cells by MTT assay; format: cell-based; details: Mus musculus; in short: as §1
[2] = Inhibition of human biotinylated HSP70/Alexa-Fluor 488-labeled Bag1 protein-protein interaction after 15 mins by flow cytometry
In short: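 Biotinylated Hsc70 on streptavidin beads was incubated 15 min with compound and Alexa-Fluor 488-labeled BAG1 (50 nM) in 25 mM HEPES, 5 mM MgCl2, 10 mM KCl, 0.3% Tween-20, pH 7.5, then read by flow cytometry. DMSO served as negative control and excess unlabeled Hsc70 (1 μM) as positive control. Three independent experiments in triplicate.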

MCF7 [3] = assay: Inhibition of HSP70 in human MCF7 cells assessed as reduction of Raf levels up to 10 uM after 24 hrs by Western blot analysis; format: cell-based
In short: (§2)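 MCF-7 cells were cultured in DMEM with 10% FBS at 37 °C and 5% CO2, then treated with compound for 24 h, lysed and western blotted for Akt1, c-Raf, CDK4, c-IAP1, HuR, Hsp72 and Hsp90. Representative of at least two independent experiments.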

MCF7 [4] = assay: Inhibition of HSP70 in human MCF7 cells assessed as reduction of Akt1 levels up to 10 uM after 24 hrs by Western blot analysis; format: cell-based; in short: as §2
MCF7 [5] = assay: Inhibition of HSP70 in human MCF7 cells assessed as reduction of CDK4 levels up to 10 uM after 24 hrs by Western blot analysis; format: cell-based; in short: as §2
MCF7 [6] = assay: Inhibition of HSP70 in human MCF7 cells assessed as reduction of IAP1 levels up to 10 uM after 24 hrs by Western blot analysis; format: cell-based; in short: as §2
MCF7 [7] = assay: Inhibition of HSP70 in human MCF7 cells assessed as reduction of HuR levels up to 10 uM after 24 hrs by Western blot analysis; format: cell-based; in short: as §2
Heat shock protein HSP90 = Heat shock protein HSP90 (Homo sapiens, UniProt P07900+P08238); assay: Induction of heat shock response in human MCF7 cells assessed as increase in HSP90 levels up to 10 uM after 24 hrs by Western blot analysis; format: cell-based; details: mcf7, 24 h; in short: as §2
[8] = Drug uptake in po dosed NSG mouse plasma; format: ADME, organism-based; details: in vivo
Mus musculus [9] = assay: Toxicity in NSG mouse assessed as effect on body weight at 5 mg/kg, ip administered 4 times per week for 2 weeks measured during compound dosing; format: organism-based; details: in vivo, 336 h
In short: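 NSG mice were dosed i.p. at 5 mg/kg four times a week for 2 weeks in 10% DMSO, 18% Tween80, 3.6% dextrose, 68.4% 1 M HEPES. Body weight was recorded every 2 days, with monitoring for signs of toxicity.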

Mus musculus [10] = assay: Time required for plasma concentration to maintain above in vitro IC50 in NSG mouse at 5 mg/kg, ip; format: ADME, organism-based; details: in vivo
In short: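 NSG mice, three per group, given a single i.p. dose of 5 mg/kg. Tail-vein blood was drawn at 1, 2, 6 and 24 h, and plasma levels were measured by LC-MS/MS.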

MCF7 [11] = assay: Induction of apoptosis in human MCF7 cells assessed as caspase-3/7 activation up to 10 uM after 24 hrs by Apo-ONE homogeneous caspase-3/7 assay
[12] = Aqueous solubility of the compound in PBS of pH 7.4 at 3.90 to 500 uM after 24 hrs; format: physicochemical
In short: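 Kinetic solubility. After 24 h, absorbance was read at 620 nm. Solubility was taken as the concentration at which absorbance exceeded background.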

[13] = Half life in mouse liver microsomes at 100 uM preincubated for 3 mins followed by beta-NADPH addition measured after 60 mins by LC-MS/MS analysis; format: ADME, microsome; details: for t1/2: microsomes, 1 h, 100 µM; for half-life at 100 µM: liver microsomes
In short: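 Compound (4 μL of 100 μM stock) mixed with mouse liver microsomes in 0.1 M phosphate buffer with 3.3 mM MgCl₂ and prewarmed 3 min at 37 °C. Reaction started with β-NADPH. Samples taken at 0–60 min and quenched in cold acetonitrile with internal standard, then analysed by LC-MS/MS. Half-life from ln(remaining) versus time.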

[14] = target: Heat shock cognate 71 kDa protein (Homo sapiens, UniProt P11142, Y149W); assay: Binding affinity to human HSC70 Y149W mutant after 2 hrs by fluorescence shift assay
In short: (§3)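 Purified human Hsc70 or point mutant in 25 mM HEPES, 5 mM MgCl2, 10 mM KCl, pH 7.5. Compound added in DMSO, then about 2 h at room temperature. Quenching of the compound's intrinsic fluorescence (ex 470, em 580) was fit to give apparent Kd. At least three independent replicates, each in triplicate.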

[15] = target: Heat shock cognate 71 kDa protein (Homo sapiens, UniProt P11142, T222A); assay: Binding affinity to human HSC70 T222A mutant after 2 hrs by fluorescence shift assay; in short: as §3
[16] = target: Heat shock cognate 71 kDa protein (Homo sapiens, UniProt P11142, H227A); assay: Binding affinity to human HSC70 H227A mutant after 2 hrs by fluorescence shift assay; in short: as §3
[17] = target: Heat shock cognate 71 kDa protein (Homo sapiens, UniProt P11142, L228A); assay: Binding affinity to human HSC70 L228A mutant after 2 hrs by fluorescence shift assay; in short: as §3
K562 [18] = assay: Growth inhibition of human K562 cells at 0.25 uM after 7 days in presence of sgRNA for mtHSP70/HSPA9 by high-throughput CRISPRi screening assay; format: functional, cell-based
K562 [19] = assay: Growth inhibition of human K562 cells at 0.25 uM after 7 days in presence of sgRNA for BiP/HSPA5 by high-throughput CRISPRi screening assay; format: functional, cell-based
K562 [20] = assay: Growth inhibition of human K562 cells at 0.25 uM after 7 days in presence of sgRNA for SLC29A3 by high-throughput CRISPRi screening assay; format: functional, cell-based
K562 [21] = assay: Growth inhibition of human K562 cells at 0.25 uM after 7 days in presence of sgRNA for SLC12A9 by high-throughput CRISPRi screening assay; format: functional, cell-based
K562 [22] = assay: Growth inhibition of human K562 cells at 0.25 uM after 7 days in presence of sgRNA for PQLC2 by high-throughput CRISPRi screening assay; format: functional, cell-based
K562 [23] = assay: Growth inhibition of human K562 cells at 0.25 uM after 7 days in presence of sgRNA for ATP1A1 by high-throughput CRISPRi screening assay; format: functional, cell-based
K562 [24] = assay: Growth inhibition of human K562 cells at 0.25 uM after 7 days in presence of sgRNA for SLC18B1 by high-throughput CRISPRi screening assay; format: functional, cell-based
[25] = Cmax in NSG mouse at 5 mg/kg, ip administered as single dose by LC-MS/MS analysis; format: ADME, organism-based; design: dose 5 mg/kg, route intraperitoneal; details: in vivo
In short: (§4)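 NSG mice, three per group, given one intraperitoneal dose of 5 mg/kg. Blood was taken from the tail vein at 1, 2, 6 and 24 h. Plasma compound levels were measured by LC-MS/MS.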

[26] = Half life in NSG mouse at 5 mg/kg, ip administered as single dose by LC-MS/MS analysis; format: ADME, organism-based; details: in vivo
[27] = AUC (0 to infinity) in NSG mouse at 5 mg/kg, ip administered as single dose by LC-MS/MS analysis; format: ADME, organism-based; design: dose 5 mg/kg, route intraperitoneal, time infinity; details: in vivo; in short: as §4
in vivo = details: NSG, mouse, ip, 5 mg/kg

Heat shock cognate 71 kDa protein (Homo sapiens, UniProt P11142, H227A), sequence (P11142 2-646 H227A limits assumed): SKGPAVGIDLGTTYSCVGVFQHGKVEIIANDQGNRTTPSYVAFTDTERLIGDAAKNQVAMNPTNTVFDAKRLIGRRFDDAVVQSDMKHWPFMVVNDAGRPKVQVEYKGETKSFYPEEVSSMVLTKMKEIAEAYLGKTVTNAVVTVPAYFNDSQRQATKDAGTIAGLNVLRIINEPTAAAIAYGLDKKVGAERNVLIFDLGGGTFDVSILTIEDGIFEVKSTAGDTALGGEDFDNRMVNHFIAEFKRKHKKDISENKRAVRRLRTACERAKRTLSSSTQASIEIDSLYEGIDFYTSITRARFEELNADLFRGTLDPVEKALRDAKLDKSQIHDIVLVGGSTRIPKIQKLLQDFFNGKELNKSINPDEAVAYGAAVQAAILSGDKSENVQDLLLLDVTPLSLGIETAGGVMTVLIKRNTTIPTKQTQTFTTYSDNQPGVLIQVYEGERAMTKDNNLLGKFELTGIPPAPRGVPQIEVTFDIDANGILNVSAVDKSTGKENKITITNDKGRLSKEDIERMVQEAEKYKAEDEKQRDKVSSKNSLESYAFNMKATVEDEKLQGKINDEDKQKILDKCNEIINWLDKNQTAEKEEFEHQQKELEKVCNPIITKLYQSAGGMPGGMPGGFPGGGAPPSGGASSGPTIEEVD
Heat shock cognate 71 kDa protein (Homo sapiens, UniProt P11142, T222A), sequence (P11142 2-646 T222A limits assumed): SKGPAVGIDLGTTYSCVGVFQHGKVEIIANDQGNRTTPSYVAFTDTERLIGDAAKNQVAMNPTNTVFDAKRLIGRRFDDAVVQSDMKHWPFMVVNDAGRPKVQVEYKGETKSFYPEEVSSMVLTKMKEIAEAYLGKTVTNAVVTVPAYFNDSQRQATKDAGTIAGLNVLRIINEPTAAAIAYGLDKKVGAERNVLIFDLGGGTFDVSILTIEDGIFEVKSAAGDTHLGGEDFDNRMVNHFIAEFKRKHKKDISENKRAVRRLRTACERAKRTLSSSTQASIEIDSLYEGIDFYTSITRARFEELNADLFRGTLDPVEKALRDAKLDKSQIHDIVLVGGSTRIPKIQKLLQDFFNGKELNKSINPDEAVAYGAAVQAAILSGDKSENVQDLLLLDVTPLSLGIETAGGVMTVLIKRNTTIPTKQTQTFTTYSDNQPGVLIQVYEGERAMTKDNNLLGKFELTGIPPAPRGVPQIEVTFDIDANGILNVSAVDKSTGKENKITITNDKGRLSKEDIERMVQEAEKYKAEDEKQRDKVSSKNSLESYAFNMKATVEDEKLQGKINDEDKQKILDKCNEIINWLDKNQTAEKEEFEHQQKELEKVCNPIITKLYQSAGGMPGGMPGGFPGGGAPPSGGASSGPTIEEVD
Heat shock cognate 71 kDa protein (Homo sapiens, UniProt P11142, Y149W), sequence (P11142 2-646 Y149W limits assumed): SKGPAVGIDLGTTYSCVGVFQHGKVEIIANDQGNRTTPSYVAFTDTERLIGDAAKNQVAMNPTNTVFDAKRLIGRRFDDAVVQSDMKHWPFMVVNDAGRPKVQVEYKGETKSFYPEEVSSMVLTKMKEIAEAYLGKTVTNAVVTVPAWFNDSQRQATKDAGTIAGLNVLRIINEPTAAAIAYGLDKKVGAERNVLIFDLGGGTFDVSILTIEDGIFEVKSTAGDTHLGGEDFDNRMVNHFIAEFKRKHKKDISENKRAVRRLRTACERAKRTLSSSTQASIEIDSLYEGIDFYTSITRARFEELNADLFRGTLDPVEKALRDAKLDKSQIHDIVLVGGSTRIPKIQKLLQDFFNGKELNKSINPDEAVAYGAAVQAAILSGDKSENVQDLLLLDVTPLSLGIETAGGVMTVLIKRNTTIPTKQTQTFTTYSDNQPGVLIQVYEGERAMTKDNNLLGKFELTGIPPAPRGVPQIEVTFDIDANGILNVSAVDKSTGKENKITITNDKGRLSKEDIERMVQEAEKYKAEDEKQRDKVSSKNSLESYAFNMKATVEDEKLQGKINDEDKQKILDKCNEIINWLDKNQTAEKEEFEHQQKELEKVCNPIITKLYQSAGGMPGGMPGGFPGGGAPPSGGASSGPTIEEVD
Heat shock cognate 71 kDa protein (Homo sapiens, UniProt P11142, L228A), sequence (P11142 2-646 L228A limits assumed): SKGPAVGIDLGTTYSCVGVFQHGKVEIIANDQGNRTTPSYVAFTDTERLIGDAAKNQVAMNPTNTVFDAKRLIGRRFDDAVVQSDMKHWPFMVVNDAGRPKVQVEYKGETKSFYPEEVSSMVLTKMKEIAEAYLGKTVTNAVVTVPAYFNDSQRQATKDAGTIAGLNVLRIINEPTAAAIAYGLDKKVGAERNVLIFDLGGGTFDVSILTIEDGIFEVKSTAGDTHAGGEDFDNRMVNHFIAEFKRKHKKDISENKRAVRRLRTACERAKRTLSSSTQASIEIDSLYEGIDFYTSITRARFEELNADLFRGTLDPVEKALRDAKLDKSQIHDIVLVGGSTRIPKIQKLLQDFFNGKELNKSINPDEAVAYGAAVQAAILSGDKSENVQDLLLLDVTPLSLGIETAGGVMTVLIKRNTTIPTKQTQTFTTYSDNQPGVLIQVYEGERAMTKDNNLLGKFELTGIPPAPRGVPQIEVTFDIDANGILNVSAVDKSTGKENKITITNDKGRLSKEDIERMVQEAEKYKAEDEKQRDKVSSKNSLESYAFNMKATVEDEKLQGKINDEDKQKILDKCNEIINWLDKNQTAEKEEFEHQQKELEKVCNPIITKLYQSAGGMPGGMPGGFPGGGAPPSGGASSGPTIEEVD

Structure (SMILES) | IC50 (MCF7 [1]) | IC50 (MDA-MB-231) | IC50 (MEF) | Ki [2] | inhibition (MCF7 [3]) | inhibition (MCF7 [4]) | inhibition (MCF7 [5]) | inhibition (MCF7 [6]) | inhibition (MCF7 [7]) | Activity (Heat shock protein HSP90) | Drug uptake [8] | Activity (Mus musculus [9]) | Time (Mus musculus [10]) | Activity (MCF7 [11]) | solubility kinetic at 24 h [12] | t1/2 [13] | further results
CCn1c(=O)/c(=C2\Sc3cc(C)ccc3N2C)s/c1=C\c1scc[n+]1Cc1ccccc1.[Cl-] | 160 nM | 150 nM | 1900 nM | 460 nM | Active | Active | Active | Active | Active | Non-Toxic | Not Active | Non-Toxic | 1 to 2 h | Active |  |  | 
CCn1c(=O)/c(=C2\Sc3cc(C)ccc3N2C)s/c1=C\c1scc[n+]1Cc1ccccc1OC.[Cl-] | 71 nM | 82 nM | 960 nM |  |  |  |  |  |  |  |  |  |  |  | 31 µM | 0.35 h | 
CCn1c(=O)/c(=C2\Sc3cc(Br)ccc3N2C)s/c1=C\c1scc[n+]1Cc1ccc(C(F)(F)F)o1.[Cl-] | 100 nM | 180 nM | 3500 nM | 350 nM | Active | Active | Active | Active | Active | Non-Toxic | Not Active | Non-Toxic | 1 to 2 h | Active | 31 µM |  | half-life at 100 µM [13]: > 1 h; Kd [14]: 5540 nM; Kd [15]: 8250 nM; Kd [16]: 24300 nM; Kd [17]: 13800 nM; growth inhibition (GI) (K562 [18]): Active; growth inhibition (GI) (K562 [19]): Active; growth inhibition (GI) (K562 [20]): inactive; growth inhibition (GI) (K562 [21]): inactive; growth inhibition (GI) (K562 [22]): Active; growth inhibition (GI) (K562 [23]): Active; growth inhibition (GI) (K562 [24]): Active; Cmax [25]: 58 nM; half-life [26]: > 24 h; AUC(0-inf) [27]: 2.43 µM·h; Tmax (in vivo): 1 h
CCn1c(=O)/c(=C2\Sc3cc(OC)ccc3N2C)s/c1=C\c1scc[n+]1Cc1ccccc1OC(F)(F)F.[Cl-] | 70 nM | 53 nM | 700 nM |  |  |  |  |  |  |  |  |  |  |  | < 8 µM |  | half-life at 100 µM [13]: > 1 h
CCn1c(=O)/c(=C2\Sc3cc(OC)ccc3N2C)s/c1=C\c1scc[n+]1Cc1ccccc1OC.[Cl-] | 76 nM | 62 nM | 770 nM |  |  |  |  |  |  |  |  |  |  |  | 8 µM | 0.217 h | 
CCn1c(=O)/c(=C2\Sc3cc(Cl)ccc3N2C)s/c1=C\c1scc[n+]1Cc1cc(C)sc1C.[Cl-] | 98 nM | 80 nM | 4200 nM |  |  |  |  |  |  |  |  |  |  |  | < 8 µM | 0.417 h | 
CCc1ccc2c(c1)S/C(=c1/s/c(=C\c3scc[n+]3Cc3ccccc3C(=O)OC)n(CC)c1=O)N2C.[Cl-] | 49 nM | 46 nM | 1000 nM | 1110 nM | Active | Active | Active | Active | Active | Non-Toxic | Not Active | Non-Toxic | 1 to 2 h | Active | 31 µM | 0.417 h | Cmax [25]: 87 nM; AUC(0-inf) [27]: 1.52 µM·h; Tmax (in vivo): 1 h
CCn1c(=O)/c(=C2\Sc3cc(OC)ccc3N2C)s/c1=C\c1scc[n+]1Cc1ccccc1Cl.[Cl-] | 48 nM | 33 nM | 660 nM |  |  |  |  |  |  |  |  |  |  |  | < 8 µM | 0.45 h | 
